Reference: paper PMC8217219 (Bone, 2021)

What was measured:
[1] = test system: MC3T3 cells; test: Live/Dead cytotoxicity assay; format: cell-based; conditions: subconfluent MC3T3 cells, 100μM, 3 days
Outline: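 Viability was scored in subconfluent MC3T3-E1 (sc4) cultures after 3 days with test compound at 1, 10 or 100 μM. Medium was removed and cells were incubated 20 min with calcein-AM and ethidium homodimer-1 in PBS. Live-cell fluorescence was read at 465/540 nm. Values were normalized to DMSO-treated control (1:100 dilution).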

[2] = test system: MC3T3 cells; test: Hoechst staining; format: cell-based; conditions: subconfluent MC3T3 cells, 100μM, 3 days
Outline: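 Subconfluent, proliferating MC3T3-E1 (sc4) cells were exposed to test compound at 1, 10 or 100 μM for 3 days. Cells were washed with PBS, covered with 0.1X Tris-EDTA, frozen at −80°C for at least 2 h and thawed at room temperature. They were then stained 15 min in the dark with Hoechst 33258 (0.5 μg/ml in 0.3 M NaCl, 5 mM Tris, pH 8.0). Fluorescence was read at 340/460 and fit to a DNA standard curve. Values were normalized to DMSO control (1:100 dilution); n = 3.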

[3] = test system: MC3T3 cells; test: Alkaline phosphatase; format: cell-based, mouse; conditions: day six; for alkaline phosphatase (Alpl) enzymatic activity: MC3T3 cells, optimal doses (40μM CPI-169, 5μM all others), vs vehicle
[4] = test system: MC3T3 cells; test: Alizarin red staining; format: cell-based, mouse; conditions: for osteogenic boosting (calcium deposition, alizarin red) / mineralization (alizarin red staining, percent coverage area): 5μM, day 18; for osteogenic boosting (calcium deposition, alizarin red): Ezh2 overexpressing MC3T3 cells; for mineralization (alizarin red staining, percent coverage area): control MC3T3 cells (empty vector)
[5] = test system: MC3T3 cells; test: RT-qPCR of osteogenic genes; format: cell-based, mouse; conditions: for osteogenic markers (mRNA) / expression of bone-related genes: 5μM; for expression of bone-related genes: combined with Ezh2 siRNA knockdown, days five and ten
[6] = test system: H3K27me3; test: Western blot of cellular H3K27me3 levels; format: cell-based, mouse; conditions: MC3T3 cells, single dose 1μM, 24 hour treatment, relative to Gapdh
[7] = test system: MC3T3 cells; test: MTS metabolic activity assay; format: cell-based; conditions: subconfluent MC3T3 cells, 10μM, 3 days
Outline: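 Subconfluent MC3T3-E1 (sc4) cells were given test compound at 1, 10 or 100 μM for 3 days. The MTS reagent was used per kit protocol and absorbance was read at 490 nm. Metabolic activity was expressed relative to DMSO-treated control (1:100 dilution).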

[8] = cited from earlier work
[9] = MC3T3 cell differentiation, day ten
[10] = MC3T3 cells overexpressing Ezh2, day ten
[11] = 5μM day two to five, combined with Ezh2 siRNA knockdown, day 24

CCS(=O)(=O)N1CCC([C@@H](C)n2c(C)c(C(=O)NCc3c(OC)cc(C)[nH]c3=O)c3ccccc32)CC1 [CPI-169]
fraction of living cells (live/dead staining) [1]: not observed | cell numbers (Hoechst staining) [2]: not observed | alkaline phosphatase (Alpl) enzymatic activity [3]: ~three fold stimulation | optimal dose ([4]; MC3T3 cells, 2X dose, from alizarin red quantitation (Fig. 4, red arrows)): 40 µM

C[S+](C)[O-] [DMSO, dimethyl sulfoxide]
mRNA levels of osteoblast differentiation markers (Alpl, Sp7, Ibsp, Phospho1) ([5]; 0.05% DMSO or 0.4% DMSO vs no DMSO, osteogenic medium, six days): significantly elevated | expression of late marker Bglap ([5]; DMSO 0.05% or 0.4% in osteogenic media, day ten): did not show compelling changes | Alpl enzymatic activity ([3]; low (0.05%) and high (0.4%) doses vs osteogenic medium (OM)): enhance Alpl enzymatic activity

CCC(CC)n1ccc2c(C(=O)NCc3c(C)cc(C)[nH]c3=O)cc(C#N)cc21 [EI1]
fraction of living cells (live/dead staining) [1]: not observed | cell numbers (Hoechst staining) [2]: not observed | reduction in H3K27me3 [6]: 2–3 fold | metabolic activity (MTS) [7]: less harmful to metabolic cell activity

CCN(c1cc(-c2ccc(CN3CCOCC3)cc2)cc(C(=O)NCc2c(C)cc(C)[nH]c2=O)c1C)C1CCOCC1 [EPZ-6438]
fraction of living cells (live/dead staining) [1]: significant reductions | osteogenic markers (mRNA) [5, 9]: highly effective at increasing osteogenic markers | osteogenic markers (mRNA) [5, 10]: not when cells overexpress Ezh2 | expression of bone-related genes [5]: co-stimulates expression of bone-related genes | cell numbers (Hoechst staining) [2]: significant reductions | reduction in H3K27me3 [6]: > 5 fold | metabolic activity (MTS) [7]: less harmful to metabolic cell activity | alizarin red staining compared with GSK126 co-treatment ([4]; 5μM combined with Ezh2 siRNA, day 24): more robust staining | ECM mineralization (alizarin red) [4, 11]: enhances ECM mineralization | osteogenic boosting (calcium deposition, alizarin red) [4]: not observed | mineralization (alizarin red staining, percent coverage area) [4]: accelerated mineralization and more intense alizarin red staining

CC[C@H](C)n1cc(C)c2c(C(=O)NCc3c(C)cc(C)[nH]c3=O)cc(-c3ccc(N4CCNCC4)nc3)cc21 [GSK126]
fraction of living cells (live/dead staining) [1]: significant reductions | osteogenic markers (mRNA) [5, 9]: highly effective at increasing osteogenic markers | osteogenic markers (mRNA) [5, 10]: not when cells overexpress Ezh2 | expression of bone-related genes [5]: co-stimulates expression of bone-related genes | adverse effects in other tissues and organs (e.g., spleen, liver) ([8]; adult mice (8–12 weeks) ref 29): no adverse effects | bone anabolic effect ([8]; adult mice (8–12 weeks) ref 29): modestly bone anabolic | bone accrual ([8]; normal and ovariectomized mice ref 29): effective for stimulation of bone accrual | cell numbers (Hoechst staining) [2]: significant reductions | reduction in H3K27me3 [6]: 2–3 fold | ECM mineralization (alizarin red) [4, 11]: enhances ECM mineralization | osteogenic boosting (calcium deposition, alizarin red) [4]: not observed | mineralization (alizarin red staining, percent coverage area) [4]: accelerated mineralization and more intense alizarin red staining

Cc1cc(C)c(CNC(=O)c2cc(-c3ccc(N4CCN(C)CC4)nc3)cc3c2c(C)cn3C(C)C)c(=O)[nH]1 [GSK503]
fraction of living cells (live/dead staining) [1]: significant reductions | cell numbers (Hoechst staining) [2]: significant reductions | reduction in H3K27me3 [6]: > 5 fold

Cc1cc(C)c(CN2CCc3c(Cl)cc(-c4c(C)noc4C)c(Cl)c3C2=O)c(=O)[nH]1 [PF-06726304]
fraction of living cells (live/dead staining) [1]: significant reductions | cell numbers (Hoechst staining) [2]: significant reductions

CCCc1cc(C)[nH]c(=O)c1CNC(=O)c1cc(-c2ccc(N3CCN(C(C)C)CC3)nc2)cc2c1cnn2C(C)C [UNC1999]
fraction of living cells (live/dead staining) [1]: significant reductions | cell numbers (Hoechst staining) [2]: significant reductions | alkaline phosphatase (Alpl) enzymatic activity [3]: except for UNC1999 | reduction in H3K27me3 [6]: > 5 fold | ECM mineralization (alizarin red) ([4]; MC3T3 cells, optimal doses for first six days, day 24 and day 28): except UNC1999
